Measured values: PMC5538687 (International Journal of Nanomedicine, 2017)
Read-outs that look alike come from different tables or passages of the source.

Assays:
mouse FAPα protein = target: T1, mouse FAPα protein (Mus musculus, UniProt P97321); assay: In vitro protease assay with recombinant FAPα; format: biochemical; details: 37°C
T1 sequence (P97321 1-761): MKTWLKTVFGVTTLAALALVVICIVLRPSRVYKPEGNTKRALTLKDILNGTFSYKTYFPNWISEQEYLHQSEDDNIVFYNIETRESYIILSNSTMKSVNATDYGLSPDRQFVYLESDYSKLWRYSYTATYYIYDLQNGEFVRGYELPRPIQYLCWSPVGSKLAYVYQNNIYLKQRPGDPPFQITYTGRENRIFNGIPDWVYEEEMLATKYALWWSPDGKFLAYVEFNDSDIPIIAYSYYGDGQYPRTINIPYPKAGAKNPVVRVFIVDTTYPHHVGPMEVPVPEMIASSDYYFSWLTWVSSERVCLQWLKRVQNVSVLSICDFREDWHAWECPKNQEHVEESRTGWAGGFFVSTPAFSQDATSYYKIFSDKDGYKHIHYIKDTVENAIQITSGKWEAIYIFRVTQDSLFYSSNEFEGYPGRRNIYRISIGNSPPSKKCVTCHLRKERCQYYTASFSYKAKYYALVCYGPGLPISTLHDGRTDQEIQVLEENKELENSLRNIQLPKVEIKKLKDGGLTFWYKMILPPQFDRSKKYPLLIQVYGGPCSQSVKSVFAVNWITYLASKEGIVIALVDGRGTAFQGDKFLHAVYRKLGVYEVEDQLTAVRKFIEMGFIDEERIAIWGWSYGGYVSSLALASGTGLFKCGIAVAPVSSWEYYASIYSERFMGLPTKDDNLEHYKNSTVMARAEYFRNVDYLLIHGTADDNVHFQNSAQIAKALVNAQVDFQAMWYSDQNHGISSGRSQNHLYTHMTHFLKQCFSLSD

[1] = tested on: Eca109 xenograft tumor (FAPα in tumor stroma); format: in vivo, BALB/c-nude mice; details: for AUC of ROC curve, ESCC vs healthy mice: 1 hour urine, n=10 per group
Method in brief: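 BALB/c-nude mice aged 4–6 weeks were given 5×10⁶ Eca109 cells s.c. and grown 4 weeks to tumours of 100–300 mm³. Tumour-bearing and age-matched healthy mice (n=10 each) were co-injected via the tail vein with probe nanoparticles (100 μL PBS; 100 or 10 nM by peptide) plus control peptide at the same level. Urine was collected at set times, with 1 h urine used for diagnosis. It was stored at −80°C, diluted 1:10–10² in PBS/1% BSA, and run by ELISA in at least duplicate. ROC analysis was applied.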

Eca109 xenograft tumor = assay: In vivo imaging and biodistribution; design: species or system BALB/c-nude mice; details: 100 μL, 100 nM by peptide, i.v.; 1 hour postinjection

- Level of cleaved reporter peptides over time (mouse FAPα protein; marker-MNPs treated with 10 nM FAPα): increased over time
Substance: Bio-eGvndneeGffsar-K [5-FAM]-GPGPNQC [marker-MNPs]
- Level of cleaved reporter peptides with increasing FAPα concentration (mouse FAPα protein; marker-MNPs 10 nM by peptide, recombinant FAPα 0.1–100 pM, 1 hour, ELISA, n=3 per dose): elevated levels of cleaved reporter peptides were detected by ELISA with increasing concentration of FAPα
- Sensitivity ([1]; 10 nM group): 90%
- Specificity ([1]; 10 nM group): 97%
- AUC of ROC curve, ESCC vs healthy mice ([1]; 10 nM group): 0.97
- Sensitivity ([1]; 100 nM group): 100%
- Specificity ([1]; 100 nM group): 100%
- AUC of ROC curve, ESCC vs healthy mice ([1]; 100 nM group): 1.0
- Time of peak concentration of cleaved reporter peptide in urine ([1]; 100 nM marker-MNPs i.v., ESCC tumor mice, n=3, ELISA): 60 min
- Time at which urinary cleaved reporter dropped to the bottom line ([1]; 100 nM marker-MNPs i.v., ESCC tumor mice, postinjection): 150 min
- Urine reporter in healthy mice ([1]; 100 nM marker-MNPs i.v., healthy mice, 0–180 min): not detectable
- Ratio of reporter to reporter control, ESCC vs healthy mice ([1]; 1 hour postinjection urine, P<0.0001): significantly higher than in healthy control mice
- In vivo fluorescence imaging of tumor-bearing mice vs control (Eca109 xenograft tumor): strong fluorescent activation in the tumor region and bladder
